High-throughput results (PubChem)
FGF22 binding – FGF22 (human) thermal shift binding; 1.5% of 340,000 active; AID 651658; recombinant FGF22 thermal shift, SYPRO orange fluorescence; percent of sucrose octasulfate shift, DMSO zero; activity (Tm shift, normalised), % at 9.99 µM; Q9HCT0;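 active = mean Tm shift, scaled 0 neutral to 100 positive control, at about 1.3% or above, every replicate too, limit read from the data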
Target sequence (Q9HCT0 whole entry, looked up): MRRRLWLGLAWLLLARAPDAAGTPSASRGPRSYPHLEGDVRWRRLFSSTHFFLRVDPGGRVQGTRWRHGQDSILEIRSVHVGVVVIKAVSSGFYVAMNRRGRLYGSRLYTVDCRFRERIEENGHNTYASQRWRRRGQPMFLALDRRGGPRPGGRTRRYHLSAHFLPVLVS
NS3 helicase inh – inhibitors of Hepatitis C virus NS3 helicase; inhibition, % at 10.9 µM; NS3 helicase DNA unwinding, Cy5 molecular beacon fluorescence; AID 1800; 0.56% of 290,000 active;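 active = inhibition above the mean of all tested compounds plus 3 SD, set per campaign, cut at about 35% in these data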
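Measured by: Cy5 fluorescence, 0 and 60 min reads / Assay system: NS3 helicase fragment of HCV / Control set: low DMSO, high thioflavine S at 110 µM / Times: 1 h reaction at 25 °C, ATP-initiated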
EBNA-1 inhibitor – blocks EBNA-1 binding to DNA | inhibition, % at 14.8 µM | EBNA-1 DNA binding, fluorescence polarization | 0.34% of 300,000 active; in the data active = inhibition above about 28%
ZTA counter – blocks Epstein-Barr virus ZTA, an EBNA-1 counter-screen | ZTA-DNA binding, fluorescence polarization | inhibition, % at 11 µM | P03206 | 0.15% of 320,000 active | AID 2234; in the data active = inhibition above about 33%
Target sequence (P03206 whole entry, looked up): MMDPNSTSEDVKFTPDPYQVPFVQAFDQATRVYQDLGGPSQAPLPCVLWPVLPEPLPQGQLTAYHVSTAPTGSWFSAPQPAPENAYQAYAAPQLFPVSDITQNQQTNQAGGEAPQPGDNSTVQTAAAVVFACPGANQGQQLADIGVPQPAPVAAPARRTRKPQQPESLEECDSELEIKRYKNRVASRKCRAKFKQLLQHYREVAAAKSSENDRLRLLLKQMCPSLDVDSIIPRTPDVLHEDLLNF
GRIN3A LBD mod – modulates the human NR3A ligand-binding domain; NR3A LBD differential scanning fluorimetry, Tm shift; 0% = protein alone, 100% = glycine-bound protein; 2.5% of 340,000 active; Tm shift relative to glycine control, % at 25 µM;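 active = melting temperature shift of at least 10% of the positive control shift, at one fixed dose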
DNA FID counter – displaces DNA intercalator in HCV helicase counter-screen | DNA fluorescent intercalator displacement, fluorescence | inhibition, % at 7.9 µM | 0.17% of 290,000 active; in the data active = inhibition above about 37%;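 note: higher means more ethidium bromide displaced from hairpin DNA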
Numbers stand for hits; . = inactive; / = no result given. Shown are actives, neighbours in structure and some others; about 3.6% of the full set was active somewhere.

SMILES	FGF22 binding	NS3 helicase inh	EBNA-1 inhibitor	ZTA counter	GRIN3A LBD mod	DNA FID counter
COCCCNC(=O)CN(CCc1ccccc1)S(=O)(=O)c1ccc(C)cc1	44	.	.	.	.	.
CC(C)C#Cc1ccc2c(c1)O[C@@H](CN(C)C(=O)c1cccc(F)c1)[C@H](C)CN([C@@H](C)CO)S2(=O)=O	.	/	/	/	/	/
Cc1nn(C(C)(C)C)c(C)c1/C=N/OC(=O)Nc1ccc(Cl)cc1	.	.	.	.	10.9	.
CO[C@H]1CN(C)C(=O)c2cc(NC(=O)C3CCC3)ccc2OC[C@H](C)N(Cc2ccncc2)C[C@@H]1C	.	/	/	/	/	/
Cc1noc(C)c1NC(=O)Nc1cccc2c1O[C@@H](CN(C)C(=O)Nc1ccccc1)[C@@H](C)CN([C@H](C)CO)C2=O	.	/	/	/	/	/
COC(=O)[C@]1(C)N[C@H](CN(C)C(C)=O)[C@@H]2C(=O)N(Cc3ccccc3)C(=O)[C@@H]21	44	/	/	/	.	/
O=C(NN1C(=O)/C(=C/c2ccc(O)cc2)SC1=S)c1cccc(O)c1	/	.	.	.	.	.
O=C(C[C@@H]1CC[C@H]2[C@@H](COC[C@@H](O)CN2S(=O)(=O)c2cccc(Cl)c2)O1)NCCCN1CCOCC1	.	/	/	/	/	/
CCOC(=O)c1ccc(N2NC(=O)/C(=C/c3ccc(OC(=O)c4ccco4)c(OC)c3)C2=O)cc1	/	.	.	.	/	.
O=C(c1cc(C(=O)NCCc2ccccc2)c(=O)n(CCc2ccccc2)c1)c1cc(Cl)ccc1O	/	.	.	.	13	.
Nc1ccccc1-c1ccccc1N	44	.	.	.	.	.
C[C@H](CO)N1C[C@H](C)[C@@H](CN(C)C(=O)CCCN(C)C)OCCCC[C@H](C)Oc2ccc(NC(=O)c3ccccc3)cc2C1=O	.	/	/	/	/	/
COC(=O)C1SCC2C(=O)N(Cc3ccccc3)CC(=O)N21 (stereo unspecified)	43	.	.	.	.	.
Cc1ccc(C(=O)CNc2cccc([N+](=O)[O-])c2)cc1	43	.	.	.	.	.
O=C(/C=C/c1ccccc1)NC(NC(=S)Nc1ccc(Cl)cc1Cl)C(Cl)(Cl)Cl (stereo unspecified)	/	.	.	.	20	.
COc1ccc(NC(=O)Nc2ccc3c(c2)CC(=O)N([C@@H](C)CO)C[C@H](C)[C@H](CN(C)C(=O)Nc2ccc(OC)cc2)O3)cc1	.	/	/	/	/	/
Oc1ccc(-c2nccc(-c3ccc(Cl)cc3)n2)cc1	.	.	.	.	57	.
COc1cc(C(=O)O/N=C(\N)c2ccc([N+](=O)[O-])cc2)cc(OC)c1OC	.	.	.	.	.	.
O=C(COC(=O)CSCc1ccccc1)NCc1ccccc1	43	.	.	.	.	.
Cc1ccc(-c2csc(Nc3ccc(S(N)(=O)=O)cc3)n2)o1	43	.	.	.	.	.
CCCC(=O)Nc1ccc(Nc2ccccc2)cc1	.	.	.	.	10	.
C/C(=N\Nc1cccc([N+](=O)[O-])c1)c1cc(F)ccc1O	.	.	.	.	10	.
CN1C(=O)c2cc(NC(=O)NC3CCCC3)ccc2OC[C@H]2O[C@@H](CC(=O)NC3CCC3)CC[C@H]21	.	/	/	/	/	/
Cc1nc2n(c(=O)c1CCN1CCC(c3noc4cc(F)ccc34)CC1)CCCC2	.	.	.	.	10.4	.
COc1ccc(S(=O)(=O)Nc2cccc3c2O[C@H](CN(C)C(=O)Nc2ccc(F)cc2)[C@H](C)CN([C@H](C)CO)C3=O)cc1	.	/	/	/	/	/
SMILES	FGF22 binding	NS3 helicase inh	EBNA-1 inhibitor	ZTA counter	GRIN3A LBD mod	DNA FID counter
CC(C)NC(=O)Nc1cccc2c1O[C@@H](CN(C)Cc1ccccc1)[C@@H](C)CN([C@H](C)CO)C2=O	.	/	/	/	/	/
COc1cccc(NC(=O)Cc2csc(NC(=O)Nc3ccccc3OC)n2)c1	.	/	.	.	29	/
CC(C)NC(=O)N(C)C[C@H]1Oc2cc(C#CCN(C)C)ccc2S(=O)(=O)N([C@H](C)CO)C[C@@H]1C	.	/	/	/	/	/
COc1ccc(-c2cc(C(F)F)n3ncc(C(=O)Nc4cc(C)on4)c3n2)cc1	43	.	.	.	.	.
N#Cc1nc(-c2ccccc2)oc1NCCCn1ccnc1	43	.	.	.	.	.
O=C(Nc1cc(F)ccc1F)N1C[C@@H]2[C@H](c3ccccc31)[C@H](CO)N2CC1CCCC1	.	/	/	/	/	/
